Reference: ChEMBL document CHEMBL1141332, “Cytotoxic metabolites from an Indonesian sponge Lendenfeldia sp” (J Nat Prod, 2007)

What was measured:
Malme-3M = assay: Cytotoxicity against human MALME-3M cells; type: functional; conditions: for CC50: read-out: Log LC50 (the source's name) (converted); for TGI: read-out: Log TGI (converted)
RXF 393 = assay: Cytotoxicity against human RXF393 cells; type: functional; conditions: for TGI: read-out: Log TGI (converted)
SK-MEL-5 = assay: Cytotoxicity against human SK-MEL-5 cells; type: functional; conditions: for CC50: read-out: Log LC50 (the source's name) (converted); for TGI: read-out: Log TGI (converted)
EKVX = assay: Cytotoxicity against human EKVX cells; type: functional; conditions: for CC50: read-out: Log LC50 (the source's name) (converted); for TGI: read-out: Log TGI (converted)
SR = assay: Cytotoxicity against human SR cells; type: functional; conditions: for CC50: read-out: Log LC50 (the source's name) (converted); for TGI: read-out: Log TGI (converted)
CCRF-CEM = assay: Cytotoxicity against human CCRF-CEM cells; type: functional; conditions: for TGI: read-out: Log TGI (converted)
M14 = assay: Cytotoxicity against human M14 cells; type: functional; conditions: for CC50: read-out: Log LC50 (the source's name) (converted); for TGI: read-out: Log TGI (converted)
ACHN = assay: Cytotoxicity against human ACHN cells; type: functional; conditions: for TGI: read-out: Log TGI (converted)
A498 = assay: Cytotoxicity against human A498 cells; type: functional; conditions: for TGI: read-out: Log TGI (converted)
SW-620 = assay: Cytotoxicity against human SW620 cells; type: functional; conditions: for CC50: read-out: Log LC50 (the source's name) (converted); for TGI: read-out: Log TGI (converted)
UO-31 = assay: Cytotoxicity against human UO31 cells; type: functional; conditions: for TGI: read-out: Log TGI (converted)
SK-MEL-2 = assay: Cytotoxicity against human SK-MEL-2 cells; type: functional; conditions: for CC50: read-out: Log LC50 (the source's name) (converted); for TGI: read-out: Log TGI (converted)
SF-295 = assay: Cytotoxicity against human SF295 cells; type: functional; conditions: for CC50: read-out: Log LC50 (the source's name) (converted); for TGI: read-out: Log TGI (converted)
CAKI-1 = assay: Cytotoxicity against human CAKI1 cells; type: functional; conditions: for TGI: read-out: Log TGI (converted)
[1] = target: T1, Hypoxia inducible factors; HIF-1-alpha, HIF-2-alpha (Homo sapiens, UniProt Q16665+Q99814); assay: Inhibition of 1, 10-phenanthroline-induced HIF1 activity in human T47D cells by cell based reporter assay
In short: (§1)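 T47D cells grown in DMEM/F12 with glutamine, 10% FCS and penicillin/streptomycin at 37 °C under 5% CO2, then transiently transfected with the pHRE-TK-Luc reporter. Compounds from DMSO stocks were tested at half-log concentrations for 16 h, with luciferase read-out. IC50 was taken from curve fits of triplicate experiments.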

[2] = target: T1, Hypoxia inducible factors; HIF-1-alpha, HIF-2-alpha; assay: Inhibition of HIF1 activity in human T47D cells by cell based reporter assay; in short: as §1
MDA-MB-231 [3] = assay: Inhibition of human MDA-MB-231 cells assessed as cell viability under hypoxic condition after 48 hrs; type: functional, cell-based; conditions: MDA-MB-231, 48 h
In short: (§2)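 Neutral Red proliferation/viability assay on T47D or MDA-MB-231 cells kept in DMEM/F12 with 10% FCS at 37 °C under 5% CO2, with 48 h compound exposure. Read-out was OD540, and % inhibition = 1 − OD540(treated)/OD540(control). IC50 was derived from the concentration–response data.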

T47D [4] = assay: Inhibition of human T47D cells assessed as cell viability under normoxic condition after 48 hrs; type: functional, cell-based; in short: as §2
T47D [5] = assay: Inhibition of human T47D cells assessed as cell viability under hypoxic condition after 48 hrs; type: functional, cell-based; in short: as §2
MDA-MB-231 [6] = assay: Inhibition of human MDA-MB-231 cells assessed as cell viability under normoxic condition after 48 hrs; type: functional, cell-based; conditions: MDA-MB-231, 48 h; in short: as §2
T47D [7] = assay: Cell viability of human T47D cells under hypoxic condition after 16 hrs; type: functional, cell-based

## CC(=O)O[C@H]1C[C@H]2[C@@](C)(CC[C@H]3C(C)(C)CCC[C@@]32CO)[C@@H]2CC=C(C(C)=O)[C@H](C=O)[C@@]12C
Malme-3M
  GI50: 1.29 µM
  CC50: 5.89 µM
  TGI: 2.75 µM
RXF 393
  GI50: 0.295 µM
  LC50: 3.63 µM
  TGI: 1.12 µM
SK-MEL-5
  GI50: 0.501 µM
  CC50: 4.07 µM
  TGI: 1.7 µM
EKVX
  GI50: 0.832 µM
  CC50: 4.9 µM
  TGI: 2.14 µM
SR
  GI50: 0.288 µM
  CC50: 3.72 µM
  TGI: 0.759 µM
CCRF-CEM
  GI50: 0.347 µM
  LC50: 4.47 µM
  TGI: 1.17 µM
M14
  GI50: 1 µM
  CC50: 4.9 µM
  TGI: 2.24 µM
ACHN
  GI50: 0.282 µM
  LC50: 3.24 µM
  TGI: 1.07 µM
A498
  GI50: 1.48 µM
  LC50: 5.89 µM
  TGI: 2.95 µM
SW-620
  GI50: 0.162 µM
  CC50: 0.676 µM
  TGI: 0.331 µM
UO-31
  GI50: 0.417 µM
  LC50: 3.98 µM
  TGI: 1.45 µM
SK-MEL-2
  GI50: 1.62 µM
  CC50: 8.13 µM
  TGI: 3.63 µM
SF-295
  GI50: 0.479 µM
  CC50: 4.27 µM
  TGI: 1.74 µM

## CC(=O)C1=CC[C@H]2[C@]3(C)CC[C@H]4C(C)(C)CCC[C@]4(C(=O)O)[C@H]3CC(=O)[C@]2(C)[C@H]1C=O
Malme-3M
  GI50: 1.62 µM
  CC50: 6.76 µM
  TGI: 3.31 µM
RXF 393
  GI50: 1.17 µM
  TGI: 2.57 µM
SK-MEL-5
  GI50: 1.45 µM
  CC50: 5.25 µM
  TGI: 2.75 µM
EKVX
  GI50: 2.14 µM
  CC50: 25.1 µM
  TGI: 5.62 µM
CAKI-1
  GI50: 0.646 µM
  LC50: 12.9 µM
  TGI: 2.45 µM
SR
  GI50: 0.457 µM
  CC50: 6.76 µM
  TGI: 1.86 µM
[1]
  IC50: 0.5 µM
[2]
  IC50: 0.64 µM
M14
  GI50: 1.82 µM
  CC50: 6.92 µM
  TGI: 3.55 µM
ACHN
  GI50: 0.479 µM
  LC50: 4.17 µM
  TGI: 1.7 µM
A498
  GI50: 1.12 µM
  LC50: 15.8 µM
  TGI: 3.63 µM
SW-620
  GI50: 0.324 µM
  CC50: 3.39 µM
  TGI: 1.12 µM
MDA-MB-231 [3]
  IC50: 1.5 µM
UO-31
  GI50: 1.2 µM
  LC50: 5.62 µM
  TGI: 2.57 µM
T47D [4]
  IC50: 1.4 µM
T47D [5]
  IC50: 1.9 µM
SK-MEL-2
  GI50: 2.4 µM
  CC50: 37.2 µM
  TGI: 5.25 µM
SF-295
  GI50: 1.45 µM
  CC50: 6.92 µM
  TGI: 3.16 µM
MDA-MB-231 [6]
  IC50: 1.4 µM
T47D [7]
  IC50: 3.3 µM

## CC1OC(=O)[C@H]2[C@H]1[C@@H](O)C[C@H]1[C@]3(C)CC[C@H]4C(C)(C)CCC[C@]4(C)[C@H]3C[C@@H](O)[C@]21C (stereo partly specified)
Malme-3M
  GI50: 26.9 µM
  CC50: 91.2 µM
  TGI: 50.1 µM
RXF 393
  GI50: 14.8 µM
  LC50: 58.9 µM
  TGI: 29.5 µM
SK-MEL-5
  GI50: 13.5 µM
  CC50: 52.5 µM
  TGI: 26.3 µM
EKVX
  GI50: 23.4 µM
  CC50: 89.1 µM
  TGI: 45.7 µM
CAKI-1
  GI50: 30.9 µM
  LC50: > 100 µM
  TGI: 56.2 µM
SR
  GI50: 8.51 µM
  CC50: > 100 µM
  TGI: 35.5 µM
[1]
  IC50: 2.4 µM
[2]
  IC50: 3.5 µM
M14
  GI50: 19.1 µM
  CC50: 69.2 µM
  TGI: 36.3 µM
ACHN
  GI50: 18.2 µM
  LC50: 56.2 µM
  TGI: 31.6 µM
A498
  GI50: 18.6 µM
  LC50: 72.4 µM
  TGI: 37.2 µM
SW-620
  GI50: 12 µM
  CC50: 52.5 µM
  TGI: 25.1 µM
MDA-MB-231 [3]
  IC50: 5.4 µM
UO-31
  GI50: 20.4 µM
  LC50: 75.9 µM
  TGI: 39.8 µM
T47D [4]
  IC50: 4.7 µM
T47D [5]
  IC50: 5.3 µM
SK-MEL-2
  GI50: 25.1 µM
  CC50: > 100 µM
  TGI: 51.3 µM
SF-295
  GI50: 19.5 µM
  CC50: > 100 µM
  TGI: 50.1 µM
MDA-MB-231 [6]
  IC50: 4.9 µM
T47D [7]
  IC50: 6.7 µM

## CC(=O)O[C@@H]1C[C@H]2[C@]3(C)CC[C@H]4C(C)(C)CCC[C@]4(C)[C@H]3C[C@H](O)[C@]2(C)[C@@H](C=O)[C@@H]1C(C)=O [SCALARHERBACIN A]
Malme-3M
  GI50: 1.95 µM
  TGI: 3.89 µM
RXF 393
  GI50: 1.15 µM
  LC50: 5.37 µM
  TGI: 2.51 µM
SK-MEL-5
  GI50: 1.29 µM
  CC50: 5.25 µM
  TGI: 2.63 µM
EKVX
  GI50: 1.32 µM
  CC50: 5.75 µM
  TGI: 2.75 µM
SR
  GI50: 0.282 µM
  TGI: 1.15 µM
CCRF-CEM
  GI50: 0.676 µM
  LC50: 6.46 µM
  TGI: 2.24 µM
M14
  GI50: 1.45 µM
  CC50: 5.37 µM
  TGI: 2.75 µM
ACHN
  GI50: 0.457 µM
  LC50: 3.98 µM
  TGI: 1.55 µM
A498
  GI50: 1.82 µM
  LC50: 6.76 µM
  TGI: 3.47 µM
SW-620
  GI50: 0.214 µM
  CC50: 1.07 µM
  TGI: 0.468 µM
UO-31
  GI50: 1.23 µM
  TGI: 2.57 µM
SK-MEL-2
  GI50: 2.24 µM
  CC50: 16.6 µM
  TGI: 4.79 µM
SF-295
  GI50: 1.45 µM
  CC50: 6.17 µM
  TGI: 3.02 µM
